Experimental data taken from ChEMBL document CHEMBL1131061, “Design and synthesis of a series of potent and orally bioavailable noncovalent thrombin inhibitors that utilize nonbasic groups in the P1 position” (J Med Chem, 1998).

Columns and labels:
[1] = biological target: Prothrombin (Homo sapiens, UniProt P00734); assay: Binding affinity was evaluated on serine protease thrombin.
[2] = Oral bioavailability in rat when dosed in a suspension of 1% methocel; format: ADME, organism-based; details: in vivo
Method in brief: (§1)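 Fasted animals (24 h without food). Oral dose by gavage as a 1% methocel suspension. Intravenous dose given by indwelling jugular vein cannula in rat and by peripheral venipuncture in dog and cynomolgus monkey, in saline or 20% PEG 200. iv/po doses in mg/kg: rat 2/10, 5/20 or 5/12; dog 2/5 or 1/5; monkey 1/5. F (%) is the mean of at least three determinations.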

[3] = Partition coefficient (logP); format: physicochemical; details: octanol/water
Method in brief: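 Log P determined experimentally by standard octanol/water partitioning.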

[4] = species on record: Rattus norvegicus; assay: The final concentration in plasma of rat carotid artery FeCl3 induced thrombosis model; format: ADME, organism-based
Method in brief: (§2)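 Rat carotid artery FeCl₃-induced thrombosis model. Compound in saline vehicle infused iv at 10 μg/kg/min for 120 min before the FeCl₃ insult. Plasma drug concentration measured. Saline vehicle controls run alongside.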

[5] = species on record: Homo sapiens; assay: % Free drug present in human plasma.; format: ADME, organism-based
[6] = biological target: T1, Chymotrypsinogen A (Bos taurus, UniProt P00766); assay: Binding affinity was evaluated on serine protease Chymotrypsinogen; format: single protein
[7] = species on record: Homo sapiens; assay: Concentration of compound in plasma required to double the activated partial thromboplastin time in human measured as 2(APTT) value; format: functional, cell-free
Method in brief: (§3)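 2 × APTT is the inhibitor concentration in plasma required to double the activated partial thromboplastin time.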

[8] = biological target: Plasminogen (Homo sapiens, UniProt P00747); assay: Binding affinity was evaluated on serine protease plasmin.
Chain of Plasminogen (P00747 97-580 limits assumed): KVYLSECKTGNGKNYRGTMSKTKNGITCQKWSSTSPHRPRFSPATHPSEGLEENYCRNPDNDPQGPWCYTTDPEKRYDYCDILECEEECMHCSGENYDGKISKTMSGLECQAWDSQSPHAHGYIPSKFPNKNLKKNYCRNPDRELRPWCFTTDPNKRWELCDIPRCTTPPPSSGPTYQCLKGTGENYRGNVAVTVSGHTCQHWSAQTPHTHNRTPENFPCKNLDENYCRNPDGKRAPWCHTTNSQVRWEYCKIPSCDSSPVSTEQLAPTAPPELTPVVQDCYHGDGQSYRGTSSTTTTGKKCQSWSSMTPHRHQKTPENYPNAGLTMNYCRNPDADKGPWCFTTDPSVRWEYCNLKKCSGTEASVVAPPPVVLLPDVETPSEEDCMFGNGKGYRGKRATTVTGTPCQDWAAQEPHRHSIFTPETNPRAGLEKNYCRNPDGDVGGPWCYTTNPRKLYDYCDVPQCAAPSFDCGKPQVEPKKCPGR
Chain of Plasminogen (P00747 581-810 limits assumed): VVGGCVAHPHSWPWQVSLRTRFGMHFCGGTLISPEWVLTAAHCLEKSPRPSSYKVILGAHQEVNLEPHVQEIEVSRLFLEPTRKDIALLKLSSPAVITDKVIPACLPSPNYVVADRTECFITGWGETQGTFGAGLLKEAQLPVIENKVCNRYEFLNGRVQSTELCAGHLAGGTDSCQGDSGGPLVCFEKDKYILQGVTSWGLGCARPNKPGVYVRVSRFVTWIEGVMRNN

[9] = biological target: Plasma kallikrein (Homo sapiens, UniProt P03952); assay: Binding affinity was evaluated on serine protease plasma kallikrein.; format: cell-free
Chain of Plasma kallikrein (P03952 20-390 limits assumed): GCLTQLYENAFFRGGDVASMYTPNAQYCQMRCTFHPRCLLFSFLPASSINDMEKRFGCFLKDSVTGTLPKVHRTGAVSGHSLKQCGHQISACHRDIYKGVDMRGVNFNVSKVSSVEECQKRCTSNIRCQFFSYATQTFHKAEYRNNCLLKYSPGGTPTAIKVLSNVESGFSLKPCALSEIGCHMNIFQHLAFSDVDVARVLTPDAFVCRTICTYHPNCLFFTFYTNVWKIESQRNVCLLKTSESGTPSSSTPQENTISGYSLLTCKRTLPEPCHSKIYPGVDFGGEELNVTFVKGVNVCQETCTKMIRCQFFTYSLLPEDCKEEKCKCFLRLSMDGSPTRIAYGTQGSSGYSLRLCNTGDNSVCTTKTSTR
Chain of Plasma kallikrein (P03952 391-638 limits assumed): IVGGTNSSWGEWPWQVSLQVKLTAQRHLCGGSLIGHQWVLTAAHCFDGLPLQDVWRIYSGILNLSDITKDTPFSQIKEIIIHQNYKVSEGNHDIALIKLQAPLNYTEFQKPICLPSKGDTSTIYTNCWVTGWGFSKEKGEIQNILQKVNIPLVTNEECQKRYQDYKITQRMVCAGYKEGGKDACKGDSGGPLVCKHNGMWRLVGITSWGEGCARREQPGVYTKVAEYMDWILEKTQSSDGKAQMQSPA

[10] = biological target: Tissue-type plasminogen activator (Homo sapiens, UniProt P00750); assay: Binding affinity was evaluated on serine protease TPA.
Chain of Tissue-type plasminogen activator (P00750 whole entry): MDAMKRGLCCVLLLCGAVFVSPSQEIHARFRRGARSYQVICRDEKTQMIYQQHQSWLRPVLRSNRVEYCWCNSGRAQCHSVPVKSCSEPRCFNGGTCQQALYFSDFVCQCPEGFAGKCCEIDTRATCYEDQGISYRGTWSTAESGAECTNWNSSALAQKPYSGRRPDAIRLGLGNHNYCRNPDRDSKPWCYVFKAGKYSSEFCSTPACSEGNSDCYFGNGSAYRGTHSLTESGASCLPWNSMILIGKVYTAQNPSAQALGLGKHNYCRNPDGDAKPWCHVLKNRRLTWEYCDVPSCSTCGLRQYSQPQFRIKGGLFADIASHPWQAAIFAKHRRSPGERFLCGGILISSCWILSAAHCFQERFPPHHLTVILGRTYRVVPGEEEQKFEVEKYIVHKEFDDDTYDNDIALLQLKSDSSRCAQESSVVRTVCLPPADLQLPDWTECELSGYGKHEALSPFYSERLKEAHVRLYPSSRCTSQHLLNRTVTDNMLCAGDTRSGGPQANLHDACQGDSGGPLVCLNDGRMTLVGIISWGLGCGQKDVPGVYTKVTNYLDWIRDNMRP

[11] = biological target: T2, Serine protease 1 (Homo sapiens, UniProt P07477); assay: Binding affinity was evaluated on serine protease trypsin.
T2 sequence (P07477 whole entry): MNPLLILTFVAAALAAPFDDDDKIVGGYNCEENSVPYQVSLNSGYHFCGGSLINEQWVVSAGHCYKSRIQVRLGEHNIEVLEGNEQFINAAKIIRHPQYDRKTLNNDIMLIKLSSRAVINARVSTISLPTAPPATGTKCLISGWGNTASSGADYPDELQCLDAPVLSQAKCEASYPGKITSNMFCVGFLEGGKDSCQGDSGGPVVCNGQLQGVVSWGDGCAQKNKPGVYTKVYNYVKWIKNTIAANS

[12] = species on record: Rattus norvegicus; assay: (§4) % Free drug present in rat plasma.; format: ADME, organism-based
[13] = The 2(APTT) value is defined as the concentration of compound in plasma required to double the activated partial thromboplastin time in human; format: functional; method in brief: as §3
[14] = species on record: Rattus norvegicus; assay: Concentration of compound in plasma required to double the activated partial thromboplastin time in rat measured as 2(APTT) value; format: functional, cell-free; method in brief: as §3
[15] = Oral bioavailability in cynomolgus monkey (dosed in a suspension of 1% methocel); format: ADME, organism-based, Macaca fascicularis; details: in vivo; method in brief: as §1
[16] = Oral bioavailability in cynomolgus monkey (dose 5 mg/kg); format: ADME, organism-based, Macaca fascicularis; details: in vivo; method in brief: as §1
[17] = species on record: Rattus norvegicus; assay: as §4; format: functional
[18] = The concentration in plasma; format: ADME, cell-free; method in brief: as §2
[19] = Oral bioavailability in dog (dosed in a suspension of 1% methocel); format: ADME, organism-based, Canis lupus familiaris; details: in vivo; method in brief: as §1
[20] = Oral bioavailability in rats when dosed in a suspension of 1% methocel; format: ADME, organism-based; details: rat, in vivo; method in brief: as §1
[21] = biological target: T1, Chymotrypsinogen A; assay: Selectivity was evaluated as the binding affinity between thrombin versus Chymotrypsinogen
[22] = biological target: T2, Serine protease 1; assay: Selectivity was evaluated as the binding affinity between thrombin versus trypsin.

Structure (SMILES) | Ki [1] [µM] | bioavailability [2] [%] | logP [3] | concentration [4] [nM] | Free [5] [%] | Ki [6] [µM] | Concentration [7] [µM] | Ki [8] [µM] | Ki [9] [µM] | Ki [10] [µM] | Ki [11] [µM] | Concentration [14] [µM] | other results
CCOC(=O)COc1ccc(Cl)cc1CNC(=O)[C@@H]1CCCN1C(=O)[C@H](N)C1CCCCC1 | 0.00045 | – | – | – | – | – | – | – | – | – | – | – | –
N[C@@H](C(=O)N1CCC[C@H]1C(=O)NCc1cc(Cl)ccc1Cl)C1CCCCC1 | 0.005 | 23 | 2.63 | 329 | 4 | 49 | 0.95 | 691 | 586 | 19 | 29 | – | Free [12]: 9%
N[C@@H](C(=O)N1CCC[C@H]1C(=O)NCc1cc(Cl)ccc1O)C1CCCCC1 | 0.0025 | – | – | – | – | – | – | – | – | – | – | – | –
CCN(CC)C(=O)CN[C@@H](C(=O)N1CCC[C@H]1C(=O)NCc1ccccc1Cl)C1CCCCC1 | 0.02 | – | – | – | – | – | – | – | – | – | – | – | –
CC1CNc2c(cccc2S(=O)(=O)N[C@@H](CCCNC(=N)N)C(=O)N2CCC(C)C[C@@H]2C(=O)O)C1 (single isomer, unassigned) [ARGATROBAN] | – | – | – | – | – | – | – | – | – | – | – | – | 2*APTT [13]: 0.28 µM
NC(=O)COc1ccc(Cl)cc1CNC(=O)[C@@H]1CCCN1C(=O)[C@H](N)C1CCCCC1 | 0.0005 | – | 1.96 | 726 | 26 | 131 | 0.25 | 152 | 816 | 11 | 9 | 0.31 | Free [12]: 7%
CCNC(=O)COc1ccc(Cl)cc1CNC(=O)[C@@H]1CCCN1C(=O)[C@H](N)C1CCCCC1 | – | 10 | 2.07 | – | 15 | 71 | 0.41 | – | – | – | 23 | 0.38 | bioavailability [15]: 63%; bioavailability [16]: 63%; Free [17]: 14%; concentration [18]: 794 nM; bioavailability [19]: 40%
CCN(CC)C(=O)CN[C@@H](C(=O)N1CCC[C@H]1C(=O)NCc1cc(Cl)ccc1Cl)C1CCCCC1 | 0.00031 | – | 2.67 | 245 | – | 174 | – | 244 | 399 | 29 | 27 | – | bioavailability [20]: 10%
N[C@@H](C(=O)N1CCC[C@H]1C(=O)NCc1cc(Cl)ccc1OCC(=O)NC1CC1)C1CCCCC1 | – | 20 | 2.04 | – | 12 | 67 | 0.35 | 113 | 79 | 36 | 18 | 0.42 | bioavailability [15]: 34%; bioavailability [16]: 34%; Free [17]: 11%
NC(C(=O)N1CCC[C@H]1C(=O)NCc1cc(Cl)ccc1Cl)C(c1ccccc1)c1ccccc1 (stereo partly specified) | – | – | > 3.1 | – | – | – | – | – | – | – | – | – | Ki [21]: > 50 µM; Ki [22]: 7 µM; bioavailability [19]: 45%
